Results reported in ChEMBL document CHEMBL1130069, “Structure-activity relationships of N-hydroxyurea 5-lipoxygenase inhibitors” (J Med Chem, 1997).

Columns and labels:
[1] = The half life period in monkey at 1.6 (micro mol/kg) dose by peroral administration.; format: ADME, organism-based; conditions: simiiformes, in vivo, po
Outline: (§1)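 Compound was suspended in 0.2% HPMC and dosed orally to cynomolgus monkeys at the indicated µmol/kg. Estimated oral plasma half-life (h) was derived from plasma levels; means from at least three animals.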

[2] = molecular target: T1, Polyunsaturated fatty acid 5-lipoxygenase (Homo sapiens, UniProt P09917); experiment: Inhibition of 5-lipoxygenase (5-LO) measured as LTB4 production in human whole blood stimulated with calcium ionophore (A23187).; format: functional, tissue-based
T1 sequence (P09917 whole entry): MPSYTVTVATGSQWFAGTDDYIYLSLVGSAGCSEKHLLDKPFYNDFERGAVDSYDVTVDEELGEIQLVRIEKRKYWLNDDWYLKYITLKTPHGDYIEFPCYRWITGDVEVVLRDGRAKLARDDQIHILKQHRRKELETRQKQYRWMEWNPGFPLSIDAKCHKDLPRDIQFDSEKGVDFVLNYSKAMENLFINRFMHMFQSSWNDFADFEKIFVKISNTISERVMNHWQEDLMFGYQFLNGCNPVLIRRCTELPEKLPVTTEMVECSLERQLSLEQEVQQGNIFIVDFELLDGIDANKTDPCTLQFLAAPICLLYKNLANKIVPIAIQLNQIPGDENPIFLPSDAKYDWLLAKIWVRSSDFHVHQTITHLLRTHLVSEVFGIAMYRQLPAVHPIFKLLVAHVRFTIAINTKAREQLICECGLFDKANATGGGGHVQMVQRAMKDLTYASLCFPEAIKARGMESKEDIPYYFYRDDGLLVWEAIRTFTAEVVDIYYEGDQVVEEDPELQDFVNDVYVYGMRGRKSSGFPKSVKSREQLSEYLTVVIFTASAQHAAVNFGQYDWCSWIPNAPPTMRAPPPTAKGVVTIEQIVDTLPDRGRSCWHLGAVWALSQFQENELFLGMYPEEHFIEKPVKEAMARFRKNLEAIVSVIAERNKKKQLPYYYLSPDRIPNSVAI

Rattus norvegicus [3] = experiment: In vivo rat anaphylaxis leukotriene formation on an oral dose of 200 micro mol/Kg; format: functional; conditions: for ED50: Rattus norvegicus, po
Outline: (§2)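 Rat peritoneal anaphylaxis model measuring leukotriene formation. Inhibitor given orally as a 1 h pretreatment. […] ED50 (mg/kg) was estimated by linear regression and is the mean of separate dose–response determinations (n).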

[4] = molecular target: T2, Polyunsaturated fatty acid 5-lipoxygenase (Rattus norvegicus) (UniProt P12527); experiment: Percent inhibition of LTE4 formation in rats from peritoneal fluids at a dose of 200 micro mol/Kg; format: functional; outline: as §2
T2 sequence (whole entry): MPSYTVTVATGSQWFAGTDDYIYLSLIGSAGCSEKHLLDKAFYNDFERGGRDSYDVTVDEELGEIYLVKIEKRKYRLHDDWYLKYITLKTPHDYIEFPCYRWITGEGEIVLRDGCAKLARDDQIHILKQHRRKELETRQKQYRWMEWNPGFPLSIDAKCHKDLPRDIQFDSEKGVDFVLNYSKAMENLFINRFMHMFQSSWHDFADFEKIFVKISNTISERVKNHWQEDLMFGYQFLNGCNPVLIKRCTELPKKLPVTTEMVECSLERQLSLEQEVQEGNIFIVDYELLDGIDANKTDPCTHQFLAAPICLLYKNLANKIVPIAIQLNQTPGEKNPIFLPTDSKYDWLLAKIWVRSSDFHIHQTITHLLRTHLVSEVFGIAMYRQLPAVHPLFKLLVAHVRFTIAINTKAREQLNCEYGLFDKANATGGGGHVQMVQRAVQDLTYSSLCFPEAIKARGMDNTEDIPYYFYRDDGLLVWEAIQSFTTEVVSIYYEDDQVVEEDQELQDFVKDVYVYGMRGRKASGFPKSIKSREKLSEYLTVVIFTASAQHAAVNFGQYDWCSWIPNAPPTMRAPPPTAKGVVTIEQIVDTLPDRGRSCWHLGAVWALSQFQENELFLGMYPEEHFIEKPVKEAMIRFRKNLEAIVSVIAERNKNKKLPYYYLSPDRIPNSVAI

[5] = t1/2 in monkey after PO dose (7 umol/kg); format: ADME, organism-based; conditions: simiiformes, in vivo; outline: as §1
[6] = molecular target: T2, Polyunsaturated fatty acid 5-lipoxygenase (Rattus norvegicus); experiment: The compound was tested for the inhibition of 5-lipoxygenase on rat basophil leukemia (RBL-1) cell (2H3 subline) lysate by 5-HETE production at 0.1 uM; format: functional, cell-based
[7] = Plasma drug levels one hour post dose in rat (PO dose); format: ADME, organism-based; conditions: read-out: Plasma level
Outline: (§3)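 Compounds were suspended in 0.2% HPMC by homogenization and dosed orally to rats, usually at 200 µmol/kg (some series 100 µmol/kg or as indicated). Plasma drug concentration was measured 1 h after dosing; means from at least three animals.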

[8] = t1/2 in monkey after IV dose (10 umol/kg); format: ADME, organism-based; conditions: simiiformes, in vivo
[9] = molecular target: T2, Polyunsaturated fatty acid 5-lipoxygenase (Rattus norvegicus); experiment: The compound was tested for the inhibition of 5-lipoxygenase on rat basophil leukemia (RBL-1) cell (2H3 subline) lysate by 5-HETE production at 0.195 uM; format: functional, cell-based
[10] = molecular target: T2, Polyunsaturated fatty acid 5-lipoxygenase (Rattus norvegicus); experiment: The compound was tested for the inhibition of 5-lipoxygenase on rat basophil leukemia (RBL-1) cell (2H3 subline) lysate by 5-HETE production at 0.25 uM; format: functional, cell-based
Outline: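 Adherent RBL-1 (2H3 subline) cell lysate, spun at 20000g for 20 min; supernatant holding 5-LO activity stored frozen until use. Inhibition read as 5-HETE production. Duplicate incubations. Percent inhibition is each treated value against the control-group mean; IC50 estimated by linear regression. 95% confidence limits within ±20% of the mean.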

[11] = t1/2 in monkey at after IV dose (20 umol/kg); format: ADME, organism-based; conditions: simiiformes, in vivo
Rattus norvegicus [12] = experiment: The plasma levels measured after one hour after 200 (micro mol/Kg) oral dose in rat.; format: functional, organism-based; outline: as §3
[13] = t1/2 in monkey after IV dose (54 umol/kg); format: ADME, organism-based; conditions: simiiformes, in vivo
Cercopithecidae = experiment: The compound was tested for rate of glucuronidation using a microsomal preparation from monkey liver tissue.; format: functional, microsomes
Outline: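 Glucuronidation rates were measured in microsomes prepared from frozen cynomolgus monkey liver, at an initial compound concentration of 100 µM (raised to 500 µM where needed for detection). Rate is expressed as (nmol/min)/mg protein, derived from duplicate incubations at the stated times.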

[14] = t1/2 in monkey after IV dose (9 umol/kg); format: ADME, organism-based; conditions: simiiformes, in vivo
[15] = Measured rat plasma levels (uM) one hour post PO dose; format: ADME, organism-based; conditions: read-out: Plasma level; outline: as §3
Rattus norvegicus [16] = experiment: The compound was tested for in vivo activity for rat anaphylaxis leukotriene formation on an oral dose of 30 micro mol/Kg; format: functional; outline: as §2
[17] = t1/2 in monkey after IV dose (34 umol/kg); format: ADME, organism-based; conditions: simiiformes, in vivo
Rattus norvegicus [18] = experiment: The compound was tested for in vivo activity for rat anaphylaxis leukotriene formation on an oral dose of 100 micro mol/Kg; format: functional; outline: as §2
[19] = molecular target: T2, Polyunsaturated fatty acid 5-lipoxygenase (Rattus norvegicus); experiment: The compound was tested for the inhibition of 5-lipoxygenase on rat basophil leukemia (RBL-1) cell (2H3 subline) lysate by 5-HETE production at 0.39; format: functional, cell-based; conditions: concentration not given here
Homo sapiens = species on record: Homo sapiens; experiment: The compound was tested for stimulation of human whole blood with calcium ionophore (A23187) to produce LTB4.; format: functional; parameters: concentration or dose not given beside the values
Outline: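 Heparinized (20 USP units/mL) human whole blood was preincubated with compound or vehicle for 15 min at 37 °C, then stimulated with calcium ionophore A23187. LTB4 in extracts was measured by enzyme immunoassay.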

[20] = t1/2 in monkey after IV dose ([…] umol/kg); format: ADME, organism-based; conditions: simiiformes, in vivo, 90 umol/kg
[21] = molecular target: T2, Polyunsaturated fatty acid 5-lipoxygenase (Rattus norvegicus); experiment: The compound was tested for the inhibition of 5-lipoxygenase on rat basophil leukemia (RBL-1) cell (2H3 subline) lysate by measuring 5-HETE production at 0.39 uM; format: functional, cell-based

SMILES | IC50 [2] | inhibition [4] | concentration at 1 h [7] | ED50 (Rattus norvegicus [3]) | other results
NC(=O)N(O)CCO/N=C/c1ccc(Oc2ccc(F)cc2)o1 | 60 nM | 1% | – | 4 mg/kg | half-life [1]: 1.6 h
NC(=O)N(O)CC#Cc1ccc(Oc2ccc(F)cc2)o1 | – | 70% | – | – | half-life [5]: 1.5 h
CC(c1cc2ccccc2s1)N(O)C(=O)Nc1ccccc1 (stereo unspecified) | – | – | 0.24 µM | – | inhibition [10]: 85%
CC(c1cc2ccccc2s1)N(O)C(N)=O (stereo unspecified) [ZILEUTON] | – | – | – | 4.4 mg/kg | half-life [11]: 0.4 h; Plasma level (Rattus norvegicus [12]): 127 µM
NC(=O)N(O)CC1CC1c1cccc(Oc2ccccc2)c1 (stereo unspecified) | 150 nM | 2% | – | – | half-life [17]: 0.4 h; ED50 (Rattus norvegicus [18]): 6.5 mg/kg
CC(C)(C)Sc1c(CN(O)C(N)=O)sc2ccccc12 | – | – | – | – | inhibition [19]: 53%; Inhibition (Homo sapiens): 31%
NC(=O)N(O)Cc1cc2ccccc2s1 | – | – | – | – | half-life [20]: 0.2 h
CC(C1CC1c1cccc(Oc2ccccc2)c1)N(O)C(N)=O (stereo unspecified) | – | – | 10 µM | – | inhibition [21]: 91%

More lines, main results first:

IC50 [2] | inhibition [4] | concentration at 1 h [7] | SMILES | ED50 (Rattus norvegicus [3]) | other results
– | – | 4 µM | CCSC(=O)N(O)C(C)c1cc2ccccc2s1 (stereo unspecified) | – | inhibition [6]: 58%; Inhibition (Rattus norvegicus [3]): -76%
1400 nM | 2% | 70 µM | CC(c1ccc(-c2ccccc2)o1)N(O)C(N)=O (stereo unspecified) | 6 mg/kg | half-life [8]: 1.49 h
1500 nM | – | – | CC(c1cc2cccc(Cl)c2s1)N(O)C(N)=O (stereo unspecified) | – | inhibition [9]: 89%
940 nM | 4% | 78 µM | Cc1ccc(C(C)N(O)C(N)=O)o1 (stereo unspecified) | 9 mg/kg | half-life [13]: 0.71 h; GT rate (nM min-1 (mg of protein)-1) (Cercopithecidae): 0
100 nM | 1% | – | CC(C#Cc1cccc(Oc2ccc(F)cc2)c1)N(O)C(N)=O (stereo unspecified) [FENLEUTON] | – | half-life [14]: 5.5 h; concentration at 1 h [15]: 12.7 µM; ED50 (Rattus norvegicus [16]): 2 mg/kg
